# Reference: publication PMC7891373 (Clinical Pharmacology in Drug Development, 2020)
# Where two headings read alike, the source gives them in different places. Marks after values point to notes of the source that are not given here.
# Assays:
# [1] = type: in vivo, human; conditions: single oral dose, fasted; for AUC / AUC(0-t) / half-life / Tmax: male, human, plasma, po; for AUC: AUC0‐∞; for AUC(0-t): AUClast, AUC24h; for Tmax: n=24, median (min-max)
# In short: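 Healthy Japanese men aged 20–45 y with BMI 18.5 to <30.0 kg/m2, in an open-label randomized 2-period crossover. The 25-mg cohort was split into tablet→capsule and capsule→tablet sequences of 12, each a single fasted oral dose, with a washout of at least 28 days. Venous blood was drawn predose and 0.25–24 h post-dose. Plasma test compound was measured by validated LC-MS/MS (LLOQ 10.0 ng/mL). Parameters came from individual concentration-time profiles (AUClast = AUC24h), giving tablet/capsule geometric mean ratios.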
# [2] = Safety and tolerability assessment in the phase 1 study; type: in vivo, human; conditions: single oral dose 25 or 50 mg, tablet and capsule
# In short: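 Healthy Japanese men received single fasted oral 25- or 50-mg tablet and capsule doses in a crossover design, confined at the site around each dose. The safety set was all subjects given at least 1 dose. Adverse events were assessed by clinical interview, physical examination, 12-lead ECG and routine laboratory tests from start of treatment to end of follow-up. Each was coded by MedDRA 17.0 (Japanese) and graded for severity, seriousness and causality.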
# CYP2C8 = conditions: in vitro; cited from earlier work
# CYP2C9 = conditions: in vitro; cited from earlier work
# [3] = cited from earlier work
smiles,measurement,setting,value
Cc1c(Cl)c(C)[n+]([O-])c(Cl)c1-c1noc(-c2cc(O)c(O)c([N+](=O)[O-])c2)n1 [Opicapone],AUC,"[1]; 25 mg, opicapone 25 mg tablet, n=23, mean ± SD",2530 ± 581 ng·h/mL
same,AUC(0-t),"[1]; 25 mg, opicapone 25 mg tablet, n=24, mean ± SD",2480 ± 586 ng·h/mL
same,half-life,"[1]; 25 mg, t1/2, opicapone 25 mg tablet, n=23, mean ± SD",0.729 ± 0.173 h
same,Tmax,"[1]; 25 mg, opicapone 25 mg tablet",2 h
same,AUC,"[1]; 50 mg, opicapone 50 mg capsule, n=23, mean ± SD",4210 ± 1620 ng·h/mL
same,AUC(0-t),"[1]; 50 mg, opicapone 50 mg capsule, n=24, mean ± SD",4080 ± 1650 ng·h/mL
same,half-life,"[1]; 50 mg, t1/2, opicapone 50 mg capsule, n=23, mean ± SD",1.18 ± 0.477 h
same,Tmax,"[1]; 50 mg, opicapone 50 mg capsule",2 h
same,CL/F,"[1]; opicapone 25 mg capsule, n=24, mean ± SD",12.9 ± 5.31 L/h
same,CL/F,"[1]; opicapone 25 mg tablet, n=23, mean ± SD",10.6 ± 3.50 ^b L/h
same,Geometric Mean Ratio (Tablets/Capsules) of AUC0‐∞,"[1]; opicapone 25 mg, n=24",1.19
same,Geometric Mean Ratio (Tablets/Capsules) of AUClast,"[1]; opicapone 25 mg, n=24",1.18
same,Geometric Mean Ratio (Tablets/Capsules) of Cmax,"[1]; opicapone 25 mg, n=24",1.24
same,CL/F,"[1]; opicapone 50 mg capsule, n=23, mean ± SD",13.6 ± 5.09 ^b L/h
same,CL/F,"[1]; opicapone 50 mg tablet, n=23, mean ± SD",10.4 ± 3.20 L/h
same,Geometric Mean Ratio (Tablets/Capsules) of AUC0‐∞,"[1]; opicapone 50 mg, n=23",1.27
same,Geometric Mean Ratio (Tablets/Capsules) of AUClast,"[1]; opicapone 50 mg, n=24",1.28
same,Geometric Mean Ratio (Tablets/Capsules) of Cmax,"[1]; opicapone 50 mg, n=24",1.42
same,Serious adverse events,"[2]; any group, study period",no serious adverse events
same,Tolerability,[2]; healthy Japanese subjects,well tolerated
same,CYP2C8 inhibition,CYP2C8,"weak, reversible inhibitor"
same,CYP2C9 inhibition,CYP2C9,"weak, reversible inhibitor"
Cc1nc(Cl)c(-c2noc(-c3cc(O)c(O)c([N+](=O)[O-])c3)n2)c(C)c1Cl [BIA 9–1079],half-life of metabolite,[3]; not assessed in this study,short
Cc1c(Cl)c(C)[n+]([O-])c(Cl)c1-c1noc(-c2cc(OS(=O)(=O)O)c(O)c([N+](=O)[O-])c2)n1 [BIA 9–1103],half-life of metabolite,[3]; especially following repeated dosing,relatively long
